From ChEMBL document CHEMBL1139157, “2,5-Disubstituted pyridines: the discovery of a novel series of 5-HT2A ligands” (Bioorg Med Chem Lett, 2007) come the findings set out here.

Usually Ki stands for a measure of affinity in units of concentration, obtained from inhibition or displacement. The low end stands for higher affinity, the high end for lower affinity.

For data set [1], the target named is Serotonin 2 receptors; 5-HT2a & 5-HT2c (Homo sapiens) (UniProt P28223+P28335). The data set can be described thus: Selectivity for human 5HT2A receptor over human 5HT2C receptor.
Data set [2] has as its target T1, 5-hydroxytryptamine receptor 2C (Homo sapiens, UniProt P28335).
T1 sequence (P28335 whole entry): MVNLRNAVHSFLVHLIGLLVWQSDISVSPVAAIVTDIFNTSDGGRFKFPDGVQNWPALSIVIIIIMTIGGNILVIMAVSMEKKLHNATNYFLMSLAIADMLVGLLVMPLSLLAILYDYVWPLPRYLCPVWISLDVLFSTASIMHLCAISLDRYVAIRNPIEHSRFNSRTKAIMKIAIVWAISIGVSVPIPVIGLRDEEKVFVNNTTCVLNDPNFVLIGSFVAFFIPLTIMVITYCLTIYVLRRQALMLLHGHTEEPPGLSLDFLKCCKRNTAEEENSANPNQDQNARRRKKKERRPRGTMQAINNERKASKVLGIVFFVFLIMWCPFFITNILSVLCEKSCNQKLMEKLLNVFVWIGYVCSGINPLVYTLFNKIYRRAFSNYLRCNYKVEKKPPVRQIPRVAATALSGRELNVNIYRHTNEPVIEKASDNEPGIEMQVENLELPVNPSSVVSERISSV
Nature of the data set: Displacement of [3H][…] from human 5HT2C receptor expressed in CHO cells. In kind it is cell-based. (In general: Loss of bound radioactivity is the signal in a displacement assay; it reports binding, not function.)

The target in data set [3] is Voltage-gated inwardly rectifying potassium channel KCNH2 (Homo sapiens, UniProt Q12809). The data set can be described thus: Displacement of [3H]dofetilide from hERG expressed in HEK cells. The class given is cell-based, HEK293.
The target of data set [4] is 5-hydroxytryptamine receptor 2A (Homo sapiens, UniProt P28223). The data set can be described thus: Displacement of [3H]ketanserin from human 5HT2A receptor expressed in CHO cells. In kind it is cell-based.
Data set [5] has as its target D(2) dopamine receptor (Homo sapiens, UniProt P14416). Nature of the data set: Displacement of [3H]spiperone from human dopamine D2 receptor expressed in CHO cells. In kind it is cell-based.
The test system of data set [6] is Rattus norvegicus. The data set can be described thus: Receptor occupancy ex vivo by displacement of tritiated radioligand from 5HT2A receptor in rat at 5 mg/kg, po. In kind it is functional. Put shortly: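 Rats dosed 5 mg/kg po; [3H] selective 5-HT2A radioligand (6 lCi) given by tail vein injection. Read at 1 h. Occupancy (%) = 100 − [100·(compound counts/vehicle counts)], with vehicle counts taken as total binding.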

Data set [7] in a line: Drug level in rat brain at 5 mg/kg, po after 1 hr. The class given is ADME, organism-based. More on the design: dose 5 mg/kg, route oral. Particulars: read-out: Drug uptake. The procedure, abridged:
(§1)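 Rats given 5 mg/kg po, with a radiolabeled selective 5-HT2A ligand co-administered; drug concentrations in plasma and brain measured at 1 h after dosing.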

Data set [8] is described as follows: Drug level in rat plasma at 5 mg/kg, po after 1 hr. More on the design: dose 5 mg/kg, route oral. The class given is ADME, organism-based. The procedure, abridged:
as §1

Molecules are shown by their SMILES.

D(2) dopamine receptor, sequence (P14416 whole entry): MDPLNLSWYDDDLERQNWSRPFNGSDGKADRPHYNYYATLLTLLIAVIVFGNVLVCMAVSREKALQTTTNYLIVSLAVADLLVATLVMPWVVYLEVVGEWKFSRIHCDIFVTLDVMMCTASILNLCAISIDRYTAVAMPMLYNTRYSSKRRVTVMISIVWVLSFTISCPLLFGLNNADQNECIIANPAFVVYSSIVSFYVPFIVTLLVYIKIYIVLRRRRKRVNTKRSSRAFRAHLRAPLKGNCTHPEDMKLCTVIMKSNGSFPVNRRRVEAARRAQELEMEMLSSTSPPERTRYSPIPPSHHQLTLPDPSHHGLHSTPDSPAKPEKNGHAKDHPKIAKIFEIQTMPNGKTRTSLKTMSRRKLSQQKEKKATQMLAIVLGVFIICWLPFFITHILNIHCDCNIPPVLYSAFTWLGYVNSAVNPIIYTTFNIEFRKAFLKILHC
Voltage-gated inwardly rectifying potassium channel KCNH2, sequence (Q12809 whole entry): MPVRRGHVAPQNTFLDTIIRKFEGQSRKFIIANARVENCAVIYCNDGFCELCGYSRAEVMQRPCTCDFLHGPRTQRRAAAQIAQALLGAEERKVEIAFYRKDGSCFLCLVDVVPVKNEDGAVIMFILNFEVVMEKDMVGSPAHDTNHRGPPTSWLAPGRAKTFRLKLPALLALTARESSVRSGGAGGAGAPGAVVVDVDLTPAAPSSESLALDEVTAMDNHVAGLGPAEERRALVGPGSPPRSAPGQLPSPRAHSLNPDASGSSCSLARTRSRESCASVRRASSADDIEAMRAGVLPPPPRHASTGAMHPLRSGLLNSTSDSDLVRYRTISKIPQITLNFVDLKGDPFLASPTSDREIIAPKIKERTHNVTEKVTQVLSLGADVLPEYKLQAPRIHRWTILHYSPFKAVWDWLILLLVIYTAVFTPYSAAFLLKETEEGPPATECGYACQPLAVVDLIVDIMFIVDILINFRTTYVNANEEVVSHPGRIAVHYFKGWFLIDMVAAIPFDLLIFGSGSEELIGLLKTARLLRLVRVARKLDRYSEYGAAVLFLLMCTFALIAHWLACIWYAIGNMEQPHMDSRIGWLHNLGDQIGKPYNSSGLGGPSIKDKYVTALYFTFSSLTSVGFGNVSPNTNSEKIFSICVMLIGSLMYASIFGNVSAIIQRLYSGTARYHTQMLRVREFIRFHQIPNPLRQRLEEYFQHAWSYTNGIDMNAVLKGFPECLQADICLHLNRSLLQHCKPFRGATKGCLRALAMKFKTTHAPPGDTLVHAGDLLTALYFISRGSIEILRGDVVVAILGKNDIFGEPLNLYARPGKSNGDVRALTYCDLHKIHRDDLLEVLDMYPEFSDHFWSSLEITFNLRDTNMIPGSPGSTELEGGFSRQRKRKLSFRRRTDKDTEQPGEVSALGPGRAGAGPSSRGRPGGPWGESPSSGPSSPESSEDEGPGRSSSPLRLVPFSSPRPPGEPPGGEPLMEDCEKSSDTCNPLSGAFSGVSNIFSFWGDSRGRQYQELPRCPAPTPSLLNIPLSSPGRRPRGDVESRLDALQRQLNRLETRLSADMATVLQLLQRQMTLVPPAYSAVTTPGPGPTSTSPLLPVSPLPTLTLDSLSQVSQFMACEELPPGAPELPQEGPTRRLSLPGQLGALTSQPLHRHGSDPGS
5-hydroxytryptamine receptor 2A, sequence (P28223 whole entry): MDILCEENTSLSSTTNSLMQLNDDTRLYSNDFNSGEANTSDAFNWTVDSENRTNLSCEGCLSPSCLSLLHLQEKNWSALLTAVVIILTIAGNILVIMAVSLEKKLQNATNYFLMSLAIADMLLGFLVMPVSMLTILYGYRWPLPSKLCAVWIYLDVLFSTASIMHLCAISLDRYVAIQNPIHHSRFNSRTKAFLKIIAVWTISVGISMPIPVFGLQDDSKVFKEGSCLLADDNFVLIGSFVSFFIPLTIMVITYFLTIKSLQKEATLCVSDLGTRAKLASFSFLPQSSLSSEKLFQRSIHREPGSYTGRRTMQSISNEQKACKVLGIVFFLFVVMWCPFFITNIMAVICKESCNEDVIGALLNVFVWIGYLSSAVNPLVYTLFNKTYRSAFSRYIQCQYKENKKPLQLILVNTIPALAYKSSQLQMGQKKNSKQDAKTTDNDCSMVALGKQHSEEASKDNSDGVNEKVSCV
Serotonin 2 receptors; 5-HT2a & 5-HT2c (Homo sapiens), sequence (P28223 whole entry, looked up, one chain of several): as the sequence (P28223 whole entry) above

Turning to `O=S(=O)(c1ccc(/C=C/c2ccc(F)cc2F)nc1)c1ccccc1F`, in data set [1], the Ratio Ki amounted to 160. In addition, the inhibitory constant (Ki) in data set [2] was 410 nM; in data set [3] it was over 9000 nM; in data set [4], 2.6 nM; in data set [5], over 1000 nM.

Consider `[O-][S+](c1ccccc1)c1ccc(/C=C/c2ccc(F)cc2F)nc1` (stereo in doubt; 30) [listing 1 of 2 here], for which the Ratio Ki in data set [1] turned out to be 38.

On to `COc1cc(F)ccc1/C=C/c1ccc(S(=O)(=O)c2ccccc2F)cn1`, for which the values for the Ki in data set [4] and in data set [5] were 65 nM and over 2000 nM, respectively.

`[O-][S+](c1ccccc1)c1ccc(/C=C/c2ccc(F)cc2F)nc1` (stereo in doubt; 30) [listing 2 of 2 here] returned an Activity in data set [6] of 90%. Besides, the concentration at 1 h in data set [7] was 1070 nM; in data set [8], 230 nM. For the same compound, the Ki in data set [2] is 30 nM; in data set [3] it was 2800 nM; in data set [4], 0.79 nM; in data set [5] (cho), over 2000 nM.

In the case of `O=S(=O)(c1ccc(/C=C/c2ccncc2)nc1)c1ccccc1F`, in data set [1], the Ratio Ki was over 5. For the same compound, the Ki in data set [2] is over 4000 nM; in data set [3], 4200 nM; in data set [4], 790 nM; in data set [5] it was over 2000 nM.

As to `[O-][S+](c1ccccc1)c1ccc(/C=C/c2ccc(F)cc2F)nc1` (single isomer, unassigned; form 1) [listing 1 of 2 here], the Ki in data set [2] was 2400 nM; in data set [3], 4200 nM; in data set [4], 30 nM; in data set [5] (cho), over 2000 nM.

As to `O=S(=O)(c1ccc(F)cc1)c1ccc(/C=C/c2ccc(F)cc2)cn1`, the Ratio Ki in data set [1] is over 140. In addition, the Ki in data set [2] is over 4000 nM; in data set [3], 3300 nM; in data set [4], 28 nM; in data set [5], over 1000 nM.

Regarding `O=S(=O)(c1ccc(/C=C/c2ccc(F)cc2)nc1)c1ccccc1F`, the Ratio Ki in data set [1] was over 740. Moreover, the Ki is over 4000 nM in data set [2], over 9000 nM in data set [3], 5.4 nM in data set [4] and over 1000 nM in data set [5].

In the case of `O=S(=O)(c1ccccc1)c1ccc(/C=C/c2ccc(F)cc2F)nc1`, the Activity in data set [6] was 45%. Besides, the concentration at 1 h in data set [7] is 180 nM; in data set [8], 80 nM. Also, the results for the Ki in data set [2], in data set [4] and in data set [5] were over 4000 nM, 0.86 nM and over 2000 nM, respectively.

Take `O=S(=O)(c1ccccc1)c1ccc(/C=C/c2ccc(F)cc2)nc1`: the Ratio Ki in data set [1] is over 540. For the same compound, the Ki in data set [2] was over 4000 nM; in data set [3], over 9000 nM; in data set [4], 7.4 nM; in data set [5], over 1000 nM.

On to `[O-][S+](c1ccccc1)c1ccc(/C=C/c2ccc(F)cc2F)nc1` (single isomer, unassigned; form 2) [listing 1 of 2 here], for which the Ki in data set [2] was 25 nM; in data set [3], 6500 nM; in data set [4], 0.7 nM; in data set [5], over 2000 nM.

Take `O=S(=O)(c1ccc(F)cc1)c1ccc(CCc2ccc(F)cc2)cn1`: in data set [1], the Ratio Ki was over 210. Further, the Ki in data set [2] was over 4000 nM; in data set [3], 6900 nM; in data set [4], 19 nM; in data set [5], over 1000 nM.

`[O-][S+](c1ccc(/C=C/c2ccc(F)cc2F)nc1)c1ccccc1F` (configuration not stated): the Ki in data set [2] is 43 nM; in data set [4], 3.5 nM; in data set [5], over 2000 nM.

As for `O=S(=O)(c1ccc(/C=C/c2cccc(F)c2)nc1)c1ccccc1F`, the Ratio Ki in data set [1] is over 27. Also, the Ki was over 4000 nM in data set [2], over 9000 nM in data set [3], 150 nM in data set [4] and over 2000 nM in data set [5].

On to `O=S(=O)(c1ccc(/C=C/c2ccc(F)cc2Cl)nc1)c1ccccc1F`, for which the Ratio Ki in data set [1] was found to be 36. Moreover, the Ki in data set [2] was 64 nM; in data set [3], 4800 nM; in data set [4], 1.8 nM; in data set [5] it was over 2000 nM.

As for `O=S(=O)(c1ccc(/C=C/c2ccc(F)cc2O)nc1)c1ccccc1F`, the Ratio Ki in data set [1] worked out at 3000. Also, the Ki in data set [2] is 580 nM; in data set [3], 2100 nM; in data set [4], 0.19 nM; in data set [5] it was over 2000 nM.

Consider `Cc1cc(F)ccc1/C=C/c1ccc(S(=O)(=O)c2ccccc2F)cn1`, for which the Ratio Ki in data set [1] is 27. The Ki was 220 nM in data set [2], 5000 nM in data set [3], 8.2 nM in data set [4] and over 2000 nM in data set [5].

Consider `O=S(=O)(c1ccc(F)cc1)c1ccc(/C=C/c2ccc(F)cc2)nc1`, for which the Ki in data set [2] is over 4000 nM; in data set [4], 17 nM; in data set [5] it was over 1000 nM.

For `O=S(=O)(c1ccc(/C=C/c2ccc(F)cc2)nc1)c1cccc(F)c1`, the Ratio Ki in data set [1] is over 420. Further, the Ki was over 4000 nM in data set [2], over 9000 nM in data set [3], 9.6 nM in data set [4] and over 1000 nM in data set [5].

`[O-][S+](c1ccc(/C=C/c2ccc(F)cc2)nc1)c1ccccc1F` (configuration not stated): the Ratio Ki in data set [1] turned out to be 35. Further, the Ki was 160 nM in data set [2], 2900 nM in data set [3], 4.6 nM in data set [4] and over 2000 nM in data set [5].

Take `[O-][S+](c1ccccc1)c1ccc(/C=C/c2ccc(F)cc2F)nc1` (single isomer, unassigned; form 2) [listing 2 of 2 here]: the Ratio Ki in data set [1] came out at 36.

As for `O=S(=O)(c1ccc(/C=C/c2ccccc2F)nc1)c1ccccc1F`, the Ratio Ki in data set [1] is over 1500. Besides, the Ki in data set [2] is over 4000 nM; in data set [3], over 9000 nM; in data set [4] it was 2.6 nM; in data set [5] it was over 2000 nM.

As to `N#Cc1cc(F)ccc1/C=C/c1ccc(S(=O)(=O)c2ccccc2F)cn1`, the Ratio Ki in data set [1] is 2.1. For the same compound, the Ki is 19 nM in data set [2], 1500 nM in data set [3], 9.9 nM in data set [4] and over 2000 nM in data set [5].

Take `O=S(=O)(c1ccc(/C=C/c2ccccc2O)nc1)c1ccccc1F`: the Ratio Ki in data set [1] came to 220. Further, the Ki is 810 nM in data set [2], 1400 nM in data set [3], 3.6 nM in data set [4] and over 2000 nM in data set [5].

Take `O=S(=O)(c1ccc(F)cc1)C1(F)CCN(CCc2ccc(F)cc2F)CC1`: the Ratio Ki in data set [1] was found to be 460. The same compound came in with a Ki in data set [3] of 5600 nM.

As to `[O-][S+](c1ccccc1)c1ccc(/C=C/c2ccc(F)cc2)nc1` (configuration not stated), the Ratio Ki in data set [1] stood at 26. Moreover, the Ki in data set [2] was 200 nM; in data set [3], 3900 nM; in data set [4], 7.7 nM; in data set [5], over 2000 nM.

For the compound `[O-][S+](c1ccccc1)c1ccc(/C=C/c2ccc(F)cc2F)nc1` (single isomer, unassigned; form 1) [listing 2 of 2 here], the Ratio Ki in data set [1] stood at 80.

For the compound `O=S(=O)(c1ccc(F)cc1)c1ccc(CCc2ccc(F)cc2)nc1`, the inhibition constant (Ki) in data set [2] was 2700 nM; in data set [4] it was 23 nM; in data set [5], over 1000 nM.
